In ChEMBL document CHEMBL4673243, “Discovery of 9-Cyclopropylethynyl-2-((S)-1-[1,4]dioxan-2-ylmethoxy)-6,7-dihydropyrimido[6,1-a]isoquinolin-4-one (GLPG1205), a Unique GPR84 Negative Allosteric Modulator Undergoing Evaluation in a Phase II Clinical Trial” (J Med Chem, 2020):
Converted amounts (≈) assume the structure as drawn. Each block holds one compound with its values, some of them ahead of it.

Experiments:
in vitro [1] = conditions: human, liver microsomes
in vitro [2] = conditions: mouse, cryopreserved hepatocytes
in vitro [3] = conditions: human, cryopreserved hepatocytes
in vitro [4] = conditions: mouse, liver microsomes
[5] = target: 3',5'-cyclic-AMP phosphodiesterase 4A (Homo sapiens, UniProt P27815); assay: Inhibition of recombinant human PDE4A overexpressed in HEK293 cells assessed as reduction in cAMP hydrolysis by HTRF based immunoassay; format: cell-based; conditions: read-out: IC50
3',5'-cyclic-AMP phosphodiesterase 4A, sequence (P27815 whole entry): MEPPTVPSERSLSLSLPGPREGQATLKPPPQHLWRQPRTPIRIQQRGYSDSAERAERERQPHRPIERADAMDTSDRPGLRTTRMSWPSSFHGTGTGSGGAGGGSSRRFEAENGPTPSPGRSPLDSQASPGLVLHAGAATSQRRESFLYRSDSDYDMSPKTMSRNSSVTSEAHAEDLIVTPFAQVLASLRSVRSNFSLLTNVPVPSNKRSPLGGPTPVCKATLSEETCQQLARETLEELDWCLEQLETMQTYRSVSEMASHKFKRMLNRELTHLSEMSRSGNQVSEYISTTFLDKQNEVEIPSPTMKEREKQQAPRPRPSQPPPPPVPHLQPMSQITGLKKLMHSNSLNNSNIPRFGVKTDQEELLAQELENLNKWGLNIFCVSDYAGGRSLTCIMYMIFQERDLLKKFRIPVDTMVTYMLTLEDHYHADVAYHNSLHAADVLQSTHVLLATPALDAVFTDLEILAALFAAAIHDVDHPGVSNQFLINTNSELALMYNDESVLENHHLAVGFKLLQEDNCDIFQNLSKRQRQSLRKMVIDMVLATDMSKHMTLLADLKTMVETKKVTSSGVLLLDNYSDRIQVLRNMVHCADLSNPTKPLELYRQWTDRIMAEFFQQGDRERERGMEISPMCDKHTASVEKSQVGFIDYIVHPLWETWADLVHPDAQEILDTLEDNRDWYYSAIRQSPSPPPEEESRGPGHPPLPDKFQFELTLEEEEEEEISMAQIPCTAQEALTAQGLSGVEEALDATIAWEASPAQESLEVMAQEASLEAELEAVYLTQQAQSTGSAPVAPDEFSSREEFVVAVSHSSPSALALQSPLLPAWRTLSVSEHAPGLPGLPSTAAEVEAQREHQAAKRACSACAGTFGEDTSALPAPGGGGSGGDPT
Method in brief: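 Human PDE4A from lysate of HEK293 cells overexpressing the enzyme hydrolyses cAMP; remaining cAMP measured by HTRF competitive immunoassay (d2-labelled cAMP vs cryptate anti-cAMP antibody), signal inversely proportional to cAMP; IC50 determined.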

physchem [6] = conditions: aqueous solution with 2% DMSO, pH 7.4
in vitro [7] = conditions: rat, liver microsomes
[8] = Plasma protein binding in mouse at 5 uM measured after 4 hrs by LC-MS/MS analysis
[9] = Plasma protein binding in human at 5 uM measured after 4 hrs by LC-MS/MS analysis
[10] = Plasma protein binding in rat at 5 uM measured after 4 hrs by LC-MS/MS analysis
Cytochrome P450 2C19 = Cytochrome P450 2C19 (Homo sapiens, UniProt P33261); assay: Inhibition of CYP2C19 in human liver microsomes using probe substrate and in presence of co-factor preincubated for 20 mins followed by substrate addition by LC-MS/MS analysis
Cytochrome P450 2C19, sequence (P33261 whole entry): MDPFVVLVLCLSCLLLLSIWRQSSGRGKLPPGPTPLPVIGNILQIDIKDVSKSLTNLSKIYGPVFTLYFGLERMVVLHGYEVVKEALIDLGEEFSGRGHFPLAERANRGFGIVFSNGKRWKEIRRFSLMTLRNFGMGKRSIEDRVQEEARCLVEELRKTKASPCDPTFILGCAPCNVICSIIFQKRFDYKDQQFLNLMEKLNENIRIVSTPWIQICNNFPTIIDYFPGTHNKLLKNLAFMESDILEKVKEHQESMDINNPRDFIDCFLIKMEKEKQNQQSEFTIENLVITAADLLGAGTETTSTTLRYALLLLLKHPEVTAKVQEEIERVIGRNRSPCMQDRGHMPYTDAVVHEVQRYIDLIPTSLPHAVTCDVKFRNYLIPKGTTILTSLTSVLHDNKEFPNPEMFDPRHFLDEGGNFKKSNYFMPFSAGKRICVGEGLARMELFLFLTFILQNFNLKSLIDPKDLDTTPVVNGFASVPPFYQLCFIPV

in vitro [11] = conditions: dog, cryopreserved hepatocytes
[12] = Inhibition of embelin-induced migration of rat neutrophils preincubated for 30 mins followed by embelin addition and measured after 1 hr by celltiter-glo assay; conditions: Neutrophil
in vitro [13] = conditions: dog, cryopreserved hepatocytes; remark: listed apart in the source
[14] = Thermodynamic solubility of compound at pH 7.4; conditions: buffer
in vitro [15] = conditions: mouse, cryopreserved hepatocytes; remark: listed apart in the source
[16] = Inhibition of embelin-induced migration of human neutrophils preincubated for 30 mins followed by embelin addition and measured after 1 hr by ATPlite luminescence assay; conditions: Neutrophil
physchem [17] = conditions: aqueous solution with 2% DMSO, pH 3
Cytochrome P450 3A4 [18] = target: T1, Cytochrome P450 3A4 (Homo sapiens, UniProt P08684); assay: Inhibition of human CYP3A4 in human liver microsomes using testosterone as substrate and in presence of co-factor preincubated for 20 mins followed by substrate addition by LC-MS/MS analysis
T1 sequence (P08684 whole entry): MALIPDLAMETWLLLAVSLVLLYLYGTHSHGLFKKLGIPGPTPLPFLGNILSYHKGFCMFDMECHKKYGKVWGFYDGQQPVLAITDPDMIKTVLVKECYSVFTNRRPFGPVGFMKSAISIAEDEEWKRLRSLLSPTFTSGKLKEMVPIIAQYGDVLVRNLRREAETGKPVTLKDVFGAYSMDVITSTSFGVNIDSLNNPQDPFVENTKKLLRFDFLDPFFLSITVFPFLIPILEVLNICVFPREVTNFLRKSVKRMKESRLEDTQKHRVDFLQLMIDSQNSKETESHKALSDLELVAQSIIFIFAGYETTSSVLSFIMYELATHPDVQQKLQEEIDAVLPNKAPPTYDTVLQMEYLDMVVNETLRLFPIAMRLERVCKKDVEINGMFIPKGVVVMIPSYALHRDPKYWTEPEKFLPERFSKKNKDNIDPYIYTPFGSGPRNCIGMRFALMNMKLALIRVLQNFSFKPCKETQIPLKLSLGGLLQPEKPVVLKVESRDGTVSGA

in vitro [19] = conditions: human, cryopreserved hepatocytes; remark: listed apart in the source
Cytochrome P450 1A2 = target: T2, Cytochrome P450 1A2 (Homo sapiens, UniProt P05177); assay: Inhibition of CYP1A2 in human liver microsomes using probe substrate and in presence of co-factor preincubated for 20 mins followed by substrate addition by LC-MS/MS analysis
T2 sequence (P05177 whole entry): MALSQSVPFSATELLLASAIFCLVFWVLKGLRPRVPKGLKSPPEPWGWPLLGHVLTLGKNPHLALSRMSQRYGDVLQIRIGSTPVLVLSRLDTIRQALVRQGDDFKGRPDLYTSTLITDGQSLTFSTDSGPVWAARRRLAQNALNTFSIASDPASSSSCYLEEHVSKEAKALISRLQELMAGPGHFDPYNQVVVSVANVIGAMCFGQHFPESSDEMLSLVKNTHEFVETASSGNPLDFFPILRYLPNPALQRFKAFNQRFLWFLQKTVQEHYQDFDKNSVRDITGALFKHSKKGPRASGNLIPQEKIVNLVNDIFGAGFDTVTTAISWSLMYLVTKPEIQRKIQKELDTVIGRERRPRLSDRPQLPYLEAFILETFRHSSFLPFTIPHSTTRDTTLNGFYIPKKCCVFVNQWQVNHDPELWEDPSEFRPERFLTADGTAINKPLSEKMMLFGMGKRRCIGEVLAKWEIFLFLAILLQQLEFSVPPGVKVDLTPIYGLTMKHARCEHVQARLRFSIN

Neutrophil = assay: Inhibition of dog neutrophil cell migration; conditions: Canis lupus familiaris
[20] = Apparent permeability from apical to basolateral in human Caco2 cells at 10 uM measured after 60 mins by lucifer yellow dye based LC-MS/MS analysis; conditions: Caco-2
[21] = target: Cytochrome P450 2D6 (Homo sapiens) (UniProt P10635)
Cytochrome P450 2D6 (Homo sapiens), sequence (P10635 whole entry, looked up): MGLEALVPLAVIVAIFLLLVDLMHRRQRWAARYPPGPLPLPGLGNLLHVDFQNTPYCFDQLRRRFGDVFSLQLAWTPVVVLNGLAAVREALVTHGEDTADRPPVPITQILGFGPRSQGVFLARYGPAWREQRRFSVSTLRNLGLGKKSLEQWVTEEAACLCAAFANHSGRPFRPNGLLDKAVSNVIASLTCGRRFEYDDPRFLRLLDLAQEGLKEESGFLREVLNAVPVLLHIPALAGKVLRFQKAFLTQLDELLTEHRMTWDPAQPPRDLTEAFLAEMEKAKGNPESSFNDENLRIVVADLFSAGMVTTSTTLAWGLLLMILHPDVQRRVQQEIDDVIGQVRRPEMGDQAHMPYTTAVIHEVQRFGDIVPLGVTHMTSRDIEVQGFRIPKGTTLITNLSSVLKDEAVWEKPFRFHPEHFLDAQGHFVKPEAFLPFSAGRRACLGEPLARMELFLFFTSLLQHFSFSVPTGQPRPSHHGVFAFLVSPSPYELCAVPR

[22] = target: Cytochrome P450 2C9 (Homo sapiens) (UniProt P11712)
Cytochrome P450 2C9 (Homo sapiens), sequence (P11712 whole entry, looked up): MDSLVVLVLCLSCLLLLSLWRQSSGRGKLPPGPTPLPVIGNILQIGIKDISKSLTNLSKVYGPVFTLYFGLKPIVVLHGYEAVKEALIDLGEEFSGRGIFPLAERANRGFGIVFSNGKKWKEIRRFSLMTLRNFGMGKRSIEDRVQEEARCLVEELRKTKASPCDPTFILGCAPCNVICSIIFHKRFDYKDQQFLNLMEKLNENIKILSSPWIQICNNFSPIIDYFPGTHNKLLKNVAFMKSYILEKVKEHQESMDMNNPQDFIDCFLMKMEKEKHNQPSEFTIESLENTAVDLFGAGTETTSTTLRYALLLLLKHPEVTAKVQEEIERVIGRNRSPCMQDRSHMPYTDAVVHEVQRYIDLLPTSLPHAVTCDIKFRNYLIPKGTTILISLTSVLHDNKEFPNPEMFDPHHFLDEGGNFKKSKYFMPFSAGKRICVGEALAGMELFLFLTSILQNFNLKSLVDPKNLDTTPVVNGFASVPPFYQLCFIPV

Cytochrome P450 3A4 [23] = target: T1, Cytochrome P450 3A4; assay: Inhibition of CYP3A4 in human liver microsomes using midazolam as substrate and in presence of co-factor preincubated for 20 mins followed by substrate addition by LC-MS/MS analysis
in vitro [24] = conditions: rat, cryopreserved hepatocytes
in vitro [25] = conditions: dog, liver microsomes
[26] = Plasma protein binding in dog at 5 uM measured after 4 hrs by LC-MS/MS analysis
[27] = Thermodynamic solubility of compound at pH 3; conditions: buffer
in vitro [28] = conditions: rat, cryopreserved hepatocytes; remark: listed apart in the source
CYP2C9 = CYP2C9 (Homo sapiens, UniProt P11712); assay: Inhibition of CYP2C9 in human liver microsomes at 10 uM using probe substrate and in presence of co-factor measured after 20 mins by LC-MS/MS analysis relative to control; format: ADME
CYP2C9, sequence (P11712 whole entry): as the sequence (P11712 whole entry, looked up) above

CYP3A4 [29] = target: T3, CYP3A4 (Homo sapiens, UniProt P08684); assay: Inhibition of CYP3A4 in human liver microsomes at 10 uM using testosterone as probe substrate and in presence of co-factor measured after 20 mins by LC-MS/MS analysis relative to control; format: ADME
T3 sequence (P08684 whole entry): as the sequence (P08684 whole entry) above

CYP2C19 = CYP2C19 (Homo sapiens, UniProt P33261); assay: Inhibition of CYP2C19 in human liver microsomes at 10 uM using probe substrate and in presence of co-factor measured after 20 mins by LC-MS/MS analysis relative to control; format: ADME
CYP2C19, sequence (P33261 whole entry): as the sequence (P33261 whole entry) above

CYP3A4 [30] = target: T3, CYP3A4; assay: Inhibition of CYP3A4 in human liver microsomes at 10 uM using midazolam as probe substrate and in presence of co-factor measured after 20 mins by LC-MS/MS analysis relative to control; format: ADME
CYP2D6 = CYP2D6 (Homo sapiens, UniProt P10635); assay: Inhibition of CYP2D6 in human liver microsomes at 10 uM using probe substrate and in presence of co-factor measured after 20 mins by LC-MS/MS analysis relative to control; format: ADME
CYP2D6, sequence (P10635 whole entry): as the sequence (P10635 whole entry, looked up) above

CYP1A2 = target: T4, CYP1A2 (Homo sapiens, UniProt P05177); assay: Inhibition of CYP1A2 in human liver microsomes at 10 uM using probe substrate and in presence of co-factor measured after 20 mins by LC-MS/MS analysis relative to control; format: ADME
T4 sequence (P05177 whole entry): T2 sequence (P05177 whole entry)

- CLint scaled at 0.5 h, 1 µM (in vitro [1]): 21.7 mL/min/kg
- CLint scaled at 1 µM (in vitro [2]): 575 mL/min/kg
- CLint scaled at 1 µM (in vitro [3]): 25 mL/min/kg
- CLint scaled at 0.5 h, 1 µM (in vitro [4]): 463 mL/min/kg
SMILES: COc1ccc2c(c1)CCn1c-2cc(OCC2CCCCO2)nc1=O (stereo not drawn)

- CLint scaled at 0.5 h, 1 µM (in vitro [7]): 255 mL/min/kg
- CLint scaled at 0.5 h, 1 µM (in vitro [4]): 437 mL/min/kg
SMILES: CC(C)CC(O)C#Cc1ccc2c(c1)CCn1c-2cc(OCC2COCCO2)nc1=O (stereo not drawn)

- inhibition at 20 min, 10 µM (CYP2C9): < 33%
- IC50 [5]: 553 nM
- inhibition at 20 min, 10 µM (CYP3A4 [29]): < 33%
- inhibition at 20 min, 10 µM (CYP2C19): < 33%
- inhibition at 20 min, 10 µM (CYP3A4 [30]): < 33%
- inhibition at 20 min, 10 µM (CYP2D6): < 33%
- inhibition at 20 min, 10 µM (CYP1A2): < 33%
SMILES: COc1cc2c(cc1OC)-c1cc(NCc3ccccc3)nc(=O)n1CC2

- IC50 [5]: 1090 nM
SMILES: COc1cc2c(cc1OC)-c1cc(OCc3ncccc3F)nc(=O)n1CC2

- CLint scaled at 0.5 h, 1 µM (in vitro [1]): 33.3 mL/min/kg
- CLint scaled at 1 µM (in vitro [2]): 647 mL/min/kg
- CLint scaled at 1 µM (in vitro [3]): 23.3 mL/min/kg
- CLint scaled at 0.5 h, 1 µM (in vitro [4]): 2150 mL/min/kg
SMILES: COc1ccc2c(c1)CCn1c-2cc(OCC2CCCO2)nc1=O (stereo not drawn)

- CLint scaled at 0.5 h, 1 µM (in vitro [1]): 88.3 mL/min/kg
- CLint scaled at 0.5 h, 1 µM (in vitro [4]): 433 mL/min/kg
SMILES: CN(CC#Cc1ccc2c(c1)CCn1c-2cc(OCC2COCCO2)nc1=O)Cc1ccccc1 (stereo not drawn)

- IC50 [5]: > 10000 nM
- CLint scaled at 0.5 h, 1 µM (in vitro [4]): 487 mL/min/kg
SMILES: COc1ccc2c(c1)CCn1c-2cc(OCc2ncccc2F)nc1=O

The next lines start with the compound.

SMILES: COc1cc2c(cc1OC)-c1cc(OCCOc3ccccn3)nc(=O)n1CC2
- IC50 [5]: 586 nM
- solubility (physchem [6]): 18 µg/mL (≈ 45.5 µM)

SMILES: COc1ccc2c(c1)CCn1c-2cc(OCC2COc3ccccc3O2)nc1=O (stereo not drawn)
- CLint scaled at 0.5 h, 1 µM (in vitro [1]): 76.7 mL/min/kg
- fraction unbound at 4 h, 5 µM [8]: 0.01
- fraction unbound at 4 h, 5 µM [9]: 0.002
- CLint scaled at 1 µM (in vitro [2]): 375 mL/min/kg
- CLint scaled at 0.5 h, 1 µM (in vitro [7]): 615 mL/min/kg
- fraction unbound at 4 h, 5 µM [10]: 0.004
- CLint scaled at 1 µM (in vitro [3]): 90 mL/min/kg
- CLint scaled at 0.5 h, 1 µM (in vitro [4]): 532 mL/min/kg

SMILES: O=c1nc(OC[C@H]2COCCO2)cc2n1CCc1cc(C#CC3CC3)ccc1-2
- CLint scaled at 0.5 h, 1 µM (in vitro [1]): 16 mL/min/kg
- IC50 (Cytochrome P450 2C19): 18200 nM
- half-life at 1 µM (in vitro [11]): > 2.52 h
- IC50 [12]: 153 nM
- CLint scaled at 1 µM (in vitro [13]): < 32 mL/min/kg
- solubility thermodynamic [14]: 9.49 µg/mL (≈ 25.1 µM)
- half-life at 1 µM (in vitro [15]): > 3.33 h
- IC50 [16]: 51 nM
- solubility (physchem [17]): 113 µg/mL (≈ 299 µM)
- fraction unbound at 4 h, 5 µM [8]: 0.017
- fraction unbound at 4 h, 5 µM [9]: 0.059
- IC50 (Cytochrome P450 3A4 [18]): > 50000 nM
- CLint scaled at 1 µM (in vitro [2]): < 72.8 mL/min/kg
- CLint scaled at 0.5 h, 1 µM (in vitro [7]): 82.8 mL/min/kg
- half-life at 1 µM (in vitro [19]): > 3.33 h
- fraction unbound at 4 h, 5 µM [10]: 0.037
- IC50 (Cytochrome P450 1A2): > 100000 nM
- IC50 (Neutrophil): 111 nM
- Papp A→B at 1 h, 10 µM [20]: 31.2 ×10⁻⁶ cm/s
- IC50 [21]: 31600 nM
- CLint scaled at 1 µM (in vitro [3]): < 21.3 mL/min/kg
- solubility (physchem [6]): 113 µg/mL (≈ 299 µM)
- IC50 [22]: 1850 nM
- IC50 (Cytochrome P450 3A4 [23]): > 50000 nM
- half-life at 1 µM (in vitro [24]): > 3.13 h
- CLint scaled at 0.5 h, 1 µM (in vitro [25]): 52.7 mL/min/kg
- fraction unbound at 4 h, 5 µM [26]: 0.033
- solubility thermodynamic [27]: 17.6 µg/mL (≈ 46.5 µM)
- CLint scaled at 0.5 h, 1 µM (in vitro [4]): 98.3 mL/min/kg
- CLint scaled at 1 µM (in vitro [28]): < 35.3 mL/min/kg

SMILES: COc1ccc2c(c1)CCn1c-2cc(OC[C@H]2COc3ncccc3O2)nc1=O
- CLint scaled at 0.5 h, 1 µM (in vitro [1]): 35 mL/min/kg
- fraction unbound at 4 h, 5 µM [8]: 0.087
- fraction unbound at 4 h, 5 µM [9]: 0.027
- CLint scaled at 1 µM (in vitro [2]): 182 mL/min/kg
- CLint scaled at 0.5 h, 1 µM (in vitro [7]): 152 mL/min/kg
- fraction unbound at 4 h, 5 µM [10]: 0.021
- CLint scaled at 1 µM (in vitro [3]): 13.3 mL/min/kg
- CLint scaled at 0.5 h, 1 µM (in vitro [4]): 360 mL/min/kg

SMILES: COc1cc2c(cc1OC)-c1cc(OCCOc3ccccc3)nc(=O)n1CC2
- IC50 [16]: 128 nM
- IC50 [5]: 2110 nM
- solubility (physchem [6]): 26 µg/mL (≈ 65.9 µM)
